In ChEMBL document CHEMBL3774372, “Design, physico-chemical properties and biological evaluation of some new N-[(phenoxy)alkyl]- and N-{2-[2-(phenoxy)ethoxy]ethyl}aminoalkanols as anticonvulsant agents” (Bioorg Med Chem, 2016):
Activity calls are given as the source filed them.

Tests used:
Mus musculus [1] = experiment: Neurotoxicity in mouse at 50 mg/kg, ip after 4 hrs by rotarod test; type: toxicity, organism-based; details: in vivo
How it was run: (§1)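 Mice were dosed ip with compound suspended in 0.5% methylcellulose. Rotarod: a 1 in. knurled rod turning at 6 rpm. Neurotoxicity was scored as failure to stay on the rod for at least 1 min in each of three trials. Results are given as the number of animals affected out of the number tested.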

Mus musculus [2] = experiment: Neurotoxicity in mouse at 50 mg/kg, ip after 2 hrs by rotarod test; type: toxicity, organism-based; details: in vivo; how it was run: as §1
Mus musculus [3] = experiment: Neurotoxicity in mouse at 30 mg/kg, ip after 4 hrs by rotarod test; type: toxicity, organism-based; details: in vivo; how it was run: as §1
Mus musculus [4] = experiment: Neurotoxicity in mouse at 30 mg/kg, ip after 0.5 hrs by rotarod test; type: toxicity, organism-based; details: in vivo; how it was run: as §1
Mus musculus [5] = experiment: Neurotoxicity in mouse at 300 mg/kg, ip after 0.5 hrs by rotarod test; type: toxicity, organism-based; details: in vivo; how it was run: as §1
Mus musculus [6] = experiment: Neurotoxicity in mouse at 50 mg/kg, ip after 1 hr by rotarod test; type: toxicity, organism-based; details: in vivo; how it was run: as §1
Mus musculus [7] = experiment: Neurotoxicity in mouse at 100 mg/kg, ip after 0.5 hrs by rotarod test; type: toxicity, organism-based; details: in vivo; how it was run: as §1
Mus musculus [8] = experiment: Anticonvulsant activity in mouse assessed as protection against maximal electric shock-induced seizures at 30 mg/kg, ip measured after 4 hrs; type: functional, organism-based
How it was run: (§2)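 Mice dosed ip with suspension in 0.5% methylcellulose; maximal electroshock applied at the listed time after dosing. Protection = abolition of hindlimb tonic extension component of seizure; reported as animals protected/animals tested.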

Vibrio harveyi [9] = experiment: Antimutagenic activity against Vibrio harveyi BB7M assessed as inhibition of NQNO-induced mutagenicity after 48 hrs; type: functional
How it was run: (§3)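 V. harveyi cultures grown exponentially to A600 0.1 at 30 °C, exposed to test compound for 15 min, then to NQNO, and grown on to A600 0.3–0.4. 5 × 10⁶ cells plated on BOSS agar with neomycin (100, final). Neomycin-resistant colonies counted after 48 h at 30 °C. Result given as % inhibition of NQNO mutagenicity; three independent repeats.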

Vibrio harveyi [10] = experiment: Mutagenicity in Vibrio harveyi BB7X assessed as number of colonies after 48 hrs (reference value: 15 to 16 no_unit); type: ADME, organism-based; details: in vivo
How it was run: (§4)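 Vibrio harveyi mutagenicity test: test compound was added to exponentially growing cultures (A600 = 0.1, 30 °C) and grown to OD600 0.3–0.4. Then 5 × 10^6 cells were plated on BOSS agar with neomycin (final 100 µg/mL) and incubated 48 h at 30 °C. Neomycin-resistant colonies were counted. Triplicate; controls were water, DMSO and NQNO 40 ng/mL.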

Mus musculus [11] = experiment: Anticonvulsant activity in mouse assessed as protection against subcutaneous pentylenetetrazol-induced seizures at 30 mg/kg, ip measured after 4 hrs; type: functional, organism-based
How it was run: (§5)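 Mice dosed ip as 0.5% methylcellulose suspension; pentylenetetrazole 85 mg/kg in 0.9% NaCl injected subcutaneously into posterior midline, animals watched at least 30 min. Protection = no threshold seizure (single clonic spasm episode lasting ≥5 s); scored protected/tested.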

in vitro [12] = details: mouse, liver microsomes
in vitro [13] = details: mouse, liver microsomes; remark: listed apart in the source
Vibrio harveyi [14] = experiment: Mutagenicity in Vibrio harveyi BB7M assessed as number of colonies after 48 hrs (reference value: 13 to 14 no_unit); type: ADME, organism-based; details: in vivo; how it was run: as §4
Mus musculus [15] = experiment: Anticonvulsant activity in mouse assessed as protection against subcutaneous pentylenetetrazol-induced seizures at 100 mg/kg, ip measured after 0.5 hrs; type: functional, organism-based; how it was run: as §5
Mus musculus [16] = experiment: Anticonvulsant activity in mouse assessed as protection against maximal electric shock-induced seizures at 30 mg/kg, ip measured after 0.5 hrs; type: functional, organism-based; how it was run: as §2
Vibrio harveyi [17] = experiment: Antimutagenic activity against Vibrio harveyi BB7X assessed as inhibition of NQNO-induced mutagenicity after 48 hrs; type: functional; how it was run: as §3
Mus musculus [18] = experiment: Anticonvulsant activity in mouse assessed as protection against subcutaneous pentylenetetrazol-induced seizures at 30 mg/kg, ip measured after 0.5 hrs; type: functional, organism-based; how it was run: as §5
Mus musculus [19] = experiment: Neurotoxicity in mouse at 100 mg/kg, ip after 4 hrs by rotarod test; type: toxicity, organism-based; details: in vivo; how it was run: as §1
Mus musculus [20] = experiment: Anticonvulsant activity in mouse assessed as protection against subcutaneous pentylenetetrazol-induced seizures at 100 mg/kg, ip measured after 4 hrs; type: functional, organism-based; how it was run: as §5
Vibrio harveyi [21] = experiment: Mutagenicity in Vibrio harveyi BB7 assessed as number of colonies after 48 hrs (reference value: 13 to 14 no_unit); type: ADME, organism-based; details: in vivo; how it was run: as §4
Vibrio harveyi [22] = experiment: Antimutagenic activity against Vibrio harveyi BB7 assessed as inhibition of NQNO-induced mutagenicity after 48 hrs; type: functional; how it was run: as §3
Mus musculus [23] = experiment: Anticonvulsant activity in mouse assessed as protection against maximal electric shock-induced seizures at 100 mg/kg, ip measured after 0.5 hrs; type: functional, organism-based; how it was run: as §2
Vibrio harveyi [24] = experiment: Mutagenicity in Vibrio harveyi BB7XM assessed as number of colonies after 48 hrs (reference value: 14 no_unit); type: ADME, organism-based; details: in vivo; how it was run: as §4
[25] = Retention time of the compound in mouse liver microsomes at 20 uM preincubated for 15 mins followed by addition of NADPH-regenerating system measured after 5 to 90 mins by […] analysis; type: ADME
How it was run: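 Mouse liver microsomes (0.4 mg/mL) with test compound (20 µM) in 100 mM potassium phosphate, pH 7.4, were preincubated 15 min at 37 °C. An NADPH-regenerating system was then added and incubation ran 5–90 min at 37 °C. Levallorphan (20 µM) served as internal standard, and reactions were quenched with perchloric acid. The supernatant was analysed by UPLC/MS. Duplicate incubations.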

Vibrio harveyi [26] = experiment: Antimutagenic activity against Vibrio harveyi BB7XM assessed as inhibition of NQNO-induced mutagenicity after 48 hrs; type: functional; how it was run: as §3
Rattus norvegicus [27] = experiment: Neurotoxicity in rat at 30 mg/kg, po after […] by rotarod test; type: toxicity, organism-based; details: in vivo
Rattus norvegicus [28] = experiment: Neurotoxicity in rat at 30 mg/kg, po after 0.5 hrs by rotarod test; type: toxicity, organism-based; details: in vivo
Rattus norvegicus [29] = experiment: Anticonvulsant activity in rat assessed as protection against maximal electric shock-induced seizures at 30 mg/kg, ip measured after 4 hrs; type: functional, organism-based
How it was run: (§6)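 Rats dosed ip or orally as 0.5% methylcellulose suspension; maximal electroshock at listed time. Protection = abolition of hindlimb tonic extension; 4 rats per group, scored protected/tested.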

Rattus norvegicus [30] = experiment: Neurotoxicity in rat at 30 mg/kg, ip after 4 hrs by rotarod test; type: toxicity, organism-based; details: in vivo
Rattus norvegicus [31] = experiment: Neurotoxicity in rat at 30 mg/kg, po after 1 hr by rotarod test; type: toxicity, organism-based; details: in vivo
Rattus norvegicus [32] = experiment: Anticonvulsant activity in rat assessed as protection against maximal electric shock-induced seizures at 30 mg/kg, po measured after 4 hrs; type: functional, organism-based; how it was run: as §6
Mus musculus [33] = experiment: Anticonvulsant activity in mouse assessed as protection against 6 Hz psychomotor seizure at 100 mg/kg, ip after 2 hrs; type: functional, organism-based
How it was run: (§7)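 Suspension in 0.5% methylcellulose given ip to mice; corneal stimulation with 0.2 ms monopolar rectangular pulses at 6 Hz for 3 s from a constant current device, mice restrained then released to observation cage. Protected if normal exploratory behaviour resumed within 10 s of stimulation. Scored as protected/tested, 4 mice per group.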

Rattus norvegicus [34] = experiment: Neurotoxicity in rat at 30 mg/kg, ip after 2 hrs by rotarod test; type: toxicity, organism-based; details: in vivo
Rattus norvegicus [35] = experiment: Neurotoxicity in rat at 30 mg/kg, ip after […] by rotarod test; type: toxicity, organism-based; details: in vivo
Mus musculus [36] = experiment: Neurotoxicity in mouse at 100 mg/kg, ip after 1 hr by rotarod test; type: toxicity, organism-based; details: in vivo; how it was run: as §1
Rattus norvegicus [37] = experiment: Neurotoxicity in rat at 30 mg/kg, ip after 1 hr by rotarod test; type: toxicity, organism-based; details: in vivo
Rattus norvegicus [38] = experiment: Neurotoxicity in rat at 30 mg/kg, ip after 0.5 hrs by rotarod test; type: toxicity, organism-based; details: in vivo
Rattus norvegicus [39] = experiment: Anticonvulsant activity in rat assessed as protection against maximal electric shock-induced seizures at 30 mg/kg, po measured after 2 hrs; type: functional, organism-based; how it was run: as §6
Rattus norvegicus [40] = experiment: Anticonvulsant activity in rat assessed as protection against maximal electric shock-induced seizures at 30 mg/kg, po measured after 1 hr; type: functional, organism-based; how it was run: as §6
Rattus norvegicus [41] = experiment: Neurotoxicity in rat at 30 mg/kg, po after 2 hrs by rotarod test; type: toxicity, organism-based; details: in vivo
Mus musculus [42] = experiment: Anticonvulsant activity in mouse assessed as protection against maximal electric shock-induced seizures at 100 mg/kg, ip measured after […]; type: functional, organism-based
Rattus norvegicus [43] = experiment: Anticonvulsant activity in rat assessed as protection against maximal electric shock-induced seizures at 30 mg/kg, ip measured after 2 hrs; type: functional, organism-based; how it was run: as §6
Mus musculus [44] = experiment: Anticonvulsant activity in mouse assessed as protection against maximal electric shock-induced seizures at 100 mg/kg, ip measured after 4 hrs; type: functional, organism-based; how it was run: as §2
Rattus norvegicus [45] = experiment: Anticonvulsant activity in rat assessed as protection against maximal electric shock-induced seizures at 30 mg/kg, po measured after […]; type: functional, organism-based
Mus musculus [46] = experiment: Anticonvulsant activity in mouse assessed as protection against 6 Hz psychomotor seizure at 100 mg/kg, ip after 4 hrs; type: functional, organism-based; how it was run: as §7
Rattus norvegicus [47] = experiment: Neurotoxicity in rat at 30 mg/kg, po after 4 hrs by rotarod test; type: toxicity, organism-based; details: in vivo
Mus musculus [48] = experiment: Neurotoxicity in mouse at 100 mg/kg, ip after 2 hrs by rotarod test; type: toxicity, organism-based; details: in vivo; how it was run: as §1
Rattus norvegicus [49] = experiment: Anticonvulsant activity in rat assessed as protection against maximal electric shock-induced seizures at 30 mg/kg, po measured after 0.5 hrs; type: functional, organism-based; how it was run: as §6

Compound: Cc1cccc(C)c1OCCOCCN[C@H](C)CO
- Activity (Mus musculus [1]): Non-toxic
- Activity (Mus musculus [2]): Non-toxic
- Activity (Mus musculus [3]): Non-toxic
- Activity (Mus musculus [4]): Non-toxic
- Activity (Mus musculus [5]): Toxic
- Activity (Mus musculus [6]): Non-toxic
- Activity (Mus musculus [7]): Toxic

Compound: Cc1cc(C)c(OCCOCCNC(C)CO)c(C)c1 (centres undefined)
- Activity (Mus musculus [8]): inactive
- inhibition (INH) (Vibrio harveyi [9]): 62%
- Activity (Vibrio harveyi [10]): 24
- Activity (Mus musculus [11]): inactive
- half-life at 20 µM (in vitro [12]): 2.27 h
- microsomal CLint at 20 µM (in vitro [13]): 13 µL/min/mg
- Activity (Vibrio harveyi [14]): 19
- Activity (Mus musculus [3]): Non-toxic
- Activity (Mus musculus [4]): Non-toxic
- Activity (Mus musculus [15]): inactive
- Activity (Mus musculus [16]): inactive
- inhibition (INH) (Vibrio harveyi [17]): 38%
- Activity (Mus musculus [18]): inactive
- Activity (Mus musculus [5]): Toxic
- Activity (Mus musculus [19]): Non-toxic
- Activity (Mus musculus [20]): inactive
- Activity (Vibrio harveyi [21]): 25
- inhibition (INH) (Vibrio harveyi [22]): 81%
- Activity (Mus musculus [23]): Active
- Activity (Vibrio harveyi [24]): 24
- Retention_time [25]: 4.31 min
- inhibition (INH) (Vibrio harveyi [26]): 43%

Compound: Cc1cccc(OCCCN2CCC(O)CC2)c1C
- Activity (Rattus norvegicus [27]): Non-toxic
- Activity (Rattus norvegicus [28]): Non-toxic
- Activity (Rattus norvegicus [29]): inactive
- Activity (Rattus norvegicus [30]): Non-toxic
- Activity (Rattus norvegicus [31]): Non-toxic
- Activity (Rattus norvegicus [32]): inactive
- Activity (Mus musculus [33]): inactive
- Activity (Rattus norvegicus [34]): Non-toxic
- Activity (Rattus norvegicus [35]): Non-toxic
- Activity (Mus musculus [36]): Non-toxic
- Activity (Rattus norvegicus [37]): Non-toxic
- Activity (Rattus norvegicus [38]): Non-toxic
- Activity (Rattus norvegicus [39]): inactive
- Activity (Rattus norvegicus [40]): inactive
- Activity (Rattus norvegicus [41]): Non-toxic
- Activity (Mus musculus [42]): Active
- Activity (Rattus norvegicus [43]): inactive
- Activity (Mus musculus [44]): inactive
- Activity (Rattus norvegicus [45]): inactive
- Activity (Mus musculus [46]): inactive
- Activity (Mus musculus [19]): Non-toxic
- Activity (Rattus norvegicus [47]): Non-toxic
- Activity (Mus musculus [48]): Non-toxic
- Activity (Mus musculus [23]): Active
- Activity (Rattus norvegicus [49]): inactive
